Test results from ChEMBL document CHEMBL1140211, “The role of molecular modeling in the design of analogues of the fungicidal natural products crocacins A and D” (Bioorg Med Chem, 2008).
pIC50: −log10 of the molar value. Activity calls are given as the source filed them. The rule behind the calls is not given here.

Tests used:
Plasmopara viticola = assay: Inhibition of Plasmopara viticola cytochrome bc1 complex inoculated in vine plant assessed as lowest drug concentration required to control 100% disease applied to leaf 1 hr prior inoculation measured after 6 to 9 days
In short: (§1)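 Spray solutions were made up in reverse osmosis water immediately before use, with Tween 20 at 0.05% by volume final to improve deposit retention. Concentrations tested were 100, 50, 25, 10, 5 and 1 ppm. The breakpoint is the lowest of these six concentrations giving 100% disease control, converted to molar units. Azoxystrobin served as the standard.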

[1] = (§2) Inhibition of cytochrome bc1 complex in bovine heart mitochondria by NADH oxidase assay; parameters: species or system Bos taurus
In short: (§3)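 Microtitre-plate assay with beef heart mitochondria at a final 68.8 μg/ml in pH 8.0 phosphate buffer. Compounds were diluted in DMSO (2% final) from a top final concentration of 20 ppm. Plates were preincubated 15 min at room temperature, then NADH was added in pH 8.0 phosphate buffer to a final 200 ppm.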

[2] = test system: Blumeria graminis f. sp. tritici; assay: Inhibition of Blumeria graminis f. sp. Tritici cytochrome bc1 complex inoculated in wheat plant assessed as lowest drug concentration required to control 100% disease applied to leaf 1 hr prior inoculation measured after 6 to 9 days; in short: as §1
Phytophthora infestans = assay: Inhibition of Phytophthora infestans cytochrome bc1 complex inoculated in tomato plant assessed as lowest drug concentration required to control 100% disease applied to leaf 1 hr prior inoculation measured after 6 to 9 days; in short: as §1
Puccinia triticina = assay: Inhibition of Puccinia triticina cytochrome bc1 complex inoculated in wheat plant assessed as lowest drug concentration required to control 100% disease applied to leaf 1 hr prior inoculation measured after 6 to 9 days; in short: as §1
[3] = test system: Mycosphaerella graminicola; assay: Inhibition of Mycosphaerella graminicola cytochrome bc1 complex inoculated in wheat plant assessed as lowest drug concentration required to control 100% disease applied to leaf 1 hr prior inoculation measured after 6 to 9 days; in short: as §1
Bos taurus = organism: Bos taurus; assay: as §2; in short: as §3

## CCCCCCCCCCCCC(=O)N/C=C\CCCC(=O)NCC(=O)OC
Plasmopara viticola
  Activity: > 100 µM
[1]
  pIC50: 7.62

## COC(=O)CNC(=O)/C=C\C/C=C\NC(=O)/C=C(C)/C=C/[C@H](C)[C@H](OC)[C@H](C)[C@H](/C=C/c1ccccc1)OC [CROCACIN A]
Plasmopara viticola
  Activity: 45 µM
[2]
  Activity: > 180 µM
Phytophthora infestans
  Activity: > 180 µM
Puccinia triticina
  Activity: 45 µM
[3]
  Activity: > 180 µM
[1]
  pIC50: 7.25

## CCc1ccc(Oc2ccc(Cn3c(=O)oc4ccc(OCC(=O)OC)cc43)cc2)cc1
[1]
  pIC50: 6.85

## C/C=C(C)/C=C/C=C/[C@H](OC)[C@@H](C)[C@@H](OC)[C@@H](C)CCc1oc2c(O)c(OC)cc(OC)c2c(=O)c1C [STIGMATELLIN]
Plasmopara viticola
  Activity: 180 µM
[2]
  Activity: > 180 µM
Phytophthora infestans
  Activity: > 180 µM
Puccinia triticina
  Activity: > 180 µM
[3]
  Activity: > 180 µM
[1]
  pIC50: 7.09

## CCCCCCOc1ccc(C(=O)N/C=C\CCCC(=O)NCC(=O)OC)cc1
Plasmopara viticola
  Activity: > 100 µM
[1]
  pIC50: 7.68

## COC(=O)CNC(=O)CCCc1ccccc1NC(=O)CCCCCCCCCc1ccccc1
Bos taurus
  Activity: inactive

## CCOc1ccc(Cc2ccc(C(=O)N/C=C\CCCC(=O)NCC(=O)OC)cc2)cc1
Plasmopara viticola
  Activity: 25 µM
[1]
  pIC50: 8.05

## CCc1ccc(Cc2ccc(Cn3c(=O)oc4ccc(NCC(=O)OC)cc43)cc2)cc1
Bos taurus
  Activity: inactive

## COC(=O)CNC(=O)CCC/C=C\NC(=O)c1ccc(Cc2ccc(Br)cc2)cc1
Plasmopara viticola
  Activity: 10 µM
[1]
  pIC50: 7.77

## CCc1ccc(Cc2ccc(C(=O)N/C=C\CCCC(=O)NCC(=O)OC)cc2)cc1
[1]
  pIC50: 7.80

## COC(=O)COc1ccc2oc(=O)n(Cc3ccc(Cc4ccc(I)cc4)cc3)c2c1
[1]
  pIC50: 7.12

## CO/C=C(/C(=O)OC)c1ccccc1Oc1cc(Oc2ccccc2C#N)ncn1 [AZOXYSTROBIN]
Plasmopara viticola
  Activity: < 1.8 µM
[2]
  Activity: < 1.8 µM
Phytophthora infestans
  Activity: < 1.8 µM
Puccinia triticina
  Activity: < 1.8 µM
[3]
  Activity: < 1.8 µM
[1]
  pIC50: 6.92

## COC(=O)CNC(=O)CCC/C=C\NC(=O)c1ccc(Cc2ccc(I)cc2)cc1
[1]
  pIC50: 7.74

## CCc1ccc(Oc2ccc(C(=O)N[C@H]3C[C@H]3CCC(=O)NCC(=O)OC)cc2)cc1
[1]
  pIC50: 6.05

## CCc1ccc(Cc2ccc(Cn3c(=O)oc4ccc(OCC(=O)OC)cc43)cc2)cc1
[1]
  pIC50: 7.35

## CCc1ccc(Oc2ccc(C(=O)NCCOCC(=O)NCC(=O)OC)cc2)cc1
[1]
  pIC50: 6.64

## COC(=O)CNC(=O)CCC/C=C\NC(=O)/C=C(C)/C=C/[C@H](C)[C@H](OC)[C@H](C)[C@H](/C=C/c1ccccc1)OC [CROCACIN D]
Plasmopara viticola
  Activity: 25 µM
[2]
  Activity: > 180 µM
Phytophthora infestans
  Activity: 45 µM
Puccinia triticina
  Activity: 9 µM
[3]
  Activity: 45 µM
[1]
  pIC50: 7.44

## CCc1ccc(Oc2ccc(C(=O)NCCCCC(=O)NCC(=O)OC)cc2)cc1
[1]
  pIC50: 6.40
